# Measured values from ChEMBL document CHEMBL1130289, “Polyanion inhibitors of human immunodeficiency virus and other viruses. 5. Telomerized anionic surfactants derived from amino acids” (J Med Chem, 1997).
# Experiments:
# [1] = test system: Human immunodeficiency virus 1; test: Inhibitory concentration required to inhibit HIV-induced cytopathicity in CEM-4 cells by 50% based in the MTT assay; Not active; assay type: functional, organism-based
# CEM-4 = test: Cytotoxic concentration required to reduce the viability of uninfected cells by 50% after 5 days of incubation in the presence on CEM-4 cells.; assay type: functional; conditions: Homo sapiens, CEM-4, 120 h
# Outline: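 Uninfected CEM-4 cells were incubated with compound for 5 days. CC50 is the concentration that reduced viability by 50%. Values average at least two separate experiments.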
# Human alphaherpesvirus 2 = test: Concentration required to inhibit HSV-2(G) induced cytopathicity in E6SM cells by 50%; conditions: Human alphaherpesvirus 2, E6SM
# [2] = test system: Human immunodeficiency virus 2; test: Concentration required to inhibit HIV-2 induced cytopathicity in MT-4 cells by 50%; assay type: functional, organism-based; conditions: Human immunodeficiency virus 2, MT4
# Outline: (§1)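 MT-4 cells were infected with HIV-1 (strain HTLV-IIIB/LAI) or HIV-2 (strain LAV-2 ROD) and exposed to compound. IC50 is the concentration that inhibited HIV-induced cytopathicity by 50%. Values are means of two separate experiments.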
# Coxsackievirus = test: Concentration required to inhibit Coxsackie induced cytopathicity in HeLa cells by 50%; assay type: functional, organism-based
# Outline: (§2)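 Virus was added to the cell monolayers in the presence of compound. Incubation continued until the viral cytopathic effect was scored. IC50 is the concentration that reduced virus-induced cytopathicity by 50%.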
# Human betaherpesvirus 5 [3] = test: Concentration required to inhibit HCMV(AD169) induced cytopathicity in HEL cells by 50%; assay type: functional, organism-based; conditions: Human betaherpesvirus 5, HEL; outline: as §2
# E6SM = test: Minimum cytotoxic concentration required to cause a microscopically detectable alteration of normal cell morphology in E6SM cells; assay type: functional, Homo sapiens
# Outline: (§3)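 Uninfected E6SM, HeLa or Vero cells were exposed to compound and examined by microscopy. MCC is the lowest concentration causing a detectable alteration of normal cell morphology.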
# Tacaribe virus = test: Concentration required to inhibit Tacaribe induced cytopathicity in Vero cells by 50%; assay type: functional, cell-based; conditions: Mammarenavirus tacaribeense
# [4] = test system: Human immunodeficiency virus 1; test: Concentration required to inhibit by 50% syncytium formation between MOLT-4 cells and HIV-1(IIIB); assay type: functional, organism-based; conditions: Human immunodeficiency virus 1, MOLT-4
# Outline: (§4)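 Uninfected MOLT-4 cells were co-cultured with HUT-78 cells chronically infected with HIV-1 (IIIB) or HIV-2 (ROD), in the presence of compound. The end point was syncytium formation, and IC50 is the concentration giving 50% inhibition. Values are means of two separate experiments.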
# Human alphaherpesvirus 1 [5] = test: Concentration required to inhibit HSV-1 TK-(B2006) induced cytopathicity in E6SM cells by 50%; conditions: Human alphaherpesvirus 1, E6SM
# Sindbis virus = test: Concentration required to inhibit Sindbis induced cytopathicity in Vero cells by 50%; assay type: functional, organism-based; outline: as §2
# Semliki Forest virus = test: Concentration required to inhibit forest induced cytopathicity in Vero cells by 50%; assay type: functional, organism-based; outline: as §2
# Junin virus = test: Concentration required to inhibit Junin induced cytopathicity in Vero cells by 50%; assay type: functional, organism-based; conditions: Mammarenavirus juninense
# Human alphaherpesvirus 1 [6] = test: Concentration required to inhibit HSV-1(KOS) induced cytopathicity in E6SM cells by 50%; conditions: Human alphaherpesvirus 1, E6SM
# HEL = test: Minimum cytotoxic concentration required to cause a microscopically detectable alteration of normal cell morphology in HEL cells; assay type: functional, Homo sapiens
# Human respirovirus 3 = test: Concentration required to inhibit parainfluenza-3 induced cytopathicity in Vero cells by 50%; assay type: functional, organism-based; conditions: Human respirovirus 3, Vero; outline: as §2
# Poliovirus 1 = test: Concentration required to inhibit Polio-1 induced cytopathicity in HeLa cells by 50%; assay type: functional, organism-based; conditions: Enterovirus C
# HeLa = test: Minimum cytotoxic concentration required to cause a microscopically detectable alteration of normal cell morphology in HeLa cells; assay type: functional, Homo sapiens; outline: as §3
# [7] = test system: Human immunodeficiency virus 1; test: Concentration required to inhibit HIV-1 induced cytopathicity in MT-4 cells by 50%; assay type: functional, organism-based; conditions: Human immunodeficiency virus 1, MT4; outline: as §1
# [8] = test system: Human immunodeficiency virus 2; test: Concentration required to inhibit by 50% syncytium formation between MOLT-4 cells and HIV-2 (ROD) infected HUT-78 cells; assay type: functional, organism-based; conditions: Human immunodeficiency virus 2, MOLT-4; outline: as §4
# Human betaherpesvirus 5 [9] = test: Concentration required to inhibit HCMV(Davis) induced cytopathicity in HEL cells by 50%; assay type: functional, organism-based; conditions: Human betaherpesvirus 5, HEL; outline: as §2
# Vaccinia virus = test: Concentration required to inhibit Vaccinia induced cytopathicity in E6SM cells by 50%; assay type: functional, organism-based; conditions: Orthopoxvirus vaccinia
# [10] = test system: Vesicular stomatitis virus; test: Concentration required to inhibit vesicular stomatitis induced cytopathicity in E6SM cells by 50%; assay type: functional, organism-based
# MT4 = test: Concentration required to reduce the viability of mock-infected MT-4 cells by 50%; assay type: functional; conditions: Homo sapiens
# Outline: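 Mock-infected MT-4 cells were exposed to compound. CC50 is the concentration that reduced cell viability by 50%. Values are means of two separate experiments.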
# [11] = test system: Mammalian orthoreovirus 1; test: Concentration required to inhibit reovirus-1 induced cytopathicity in Vero cells by 50%; assay type: functional, organism-based; conditions: Mammalian orthoreovirus 1, Vero; outline: as §2
# [12] = test system: Human immunodeficiency virus 1; test: Inhibitory concentration required to inhibit HIV-induced cytopathicity in CEM-4 cells by 50% based in the MTT assay; assay type: functional, organism-based; conditions: Human immunodeficiency virus 1, CEM-4
# Vero = test: Minimum cytotoxic concentration required to cause a microscopically detectable alteration of normal cell morphology in Vero cells; assay type: functional, Chlorocebus sabaeus; outline: as §3
smiles,measurement,setting,value
CCCCCCCCCCCCSCCCCCCC(=O)NCCCCCCCCCCC(=O)NCCC(=O)[O-].[Na+],IC50,[1],Not Active
same,CC50,CEM-4,> 300 µg/mL
CCCCCCCCCCCCSCCCCCCC(=O)N(CC)CCCCCCCCCCC(=O)NCC(=O)[O-].[Na+],IC50,[1],Not Active
same,CC50,CEM-4,50 µg/mL
CCCCCCCCCCCCSCCCCCCCCCCCCCCCCCCCCCCC(=O)NCCCCCCCCCCC(=O)[O-].[Na+],IC50,Human alphaherpesvirus 2,> 100 µg/mL
same,IC50,[2],69 µg/mL
same,IC50,Coxsackievirus,> 200 µg/mL
same,IC50,Human betaherpesvirus 5 [3],> 50 µg/mL
same,MMC,E6SM,>200 µg/mL
same,IC50,Tacaribe virus,> 50 µg/mL
same,IC50,[4],150 µg/mL
same,IC50,Human alphaherpesvirus 1 [5],> 100 µg/mL
same,IC50,Sindbis virus,> 100 µg/mL
same,IC50,Semliki Forest virus,> 100 µg/mL
same,IC50,Junin virus,> 50 µg/mL
same,IC50,Human alphaherpesvirus 1 [6],> 100 µg/mL
same,MMC,HEL,>50 µg/mL
same,IC50,Human respirovirus 3,> 100 µg/mL
same,IC50,Poliovirus 1,> 200 µg/mL
same,MMC,HeLa,>200 µg/mL
same,IC50,[1],Not Active
same,IC50,[7],55 µg/mL
same,IC50,[8],150 µg/mL
same,CC50,CEM-4,99 µg/mL
same,IC50,Human betaherpesvirus 5 [9],> 50 µg/mL
same,IC50,Vaccinia virus,> 100 µg/mL
same,IC50,[10],> 100 µg/mL
same,CC50,MT4,> 250 µg/mL
same,IC50,[11],> 100 µg/mL
CCCCCCCCCCCCSCCCCCCCCCCC(=O)NCCCCCCCCCCC(=O)NC(CCC(=O)[O-])C(=O)O.[Na+] (stereo not drawn),IC50,[12],11 µg/mL
same,CC50,CEM-4,> 100 µg/mL
CCCCCCCCCCCCSCCCCCCCCCCCCCCC(=O)NCCCCCCCCCCC(=O)NC(CCC(=O)[O-])C(=O)O.[Na+] (stereo not drawn),IC50,[12],12 µg/mL
same,CC50,CEM-4,> 100 µg/mL
CCCCCCCCCCCCSCCCCCCCCCCCCCCCCCCCCCCCCCCCCCCCCCCCCCCCCCCCCCCCCCCCCCCCCCCCCCCCCCCCCCCCCCCCCCCCCC(=O)N(CC)CCCCCCCCCCC(=O)[O-].[Na+],IC50,[12],5 µg/mL
same,CC50,CEM-4,30 µg/mL
CCCCCCCCCCCCSCCCCCCCCCCCCCCCCCCCCCCCCCCCCCCC(=O)NCCCCCCCCCCC(=O)NC(CCC(=O)[O-])C(=O)O.[Na+] (stereo not drawn),IC50,[12],15 µg/mL
same,CC50,CEM-4,> 100 µg/mL
CCCCCCCCCCCCSCCCCCCCCCCCCCCCCCCCCCCCCCCCCCCCCCCCCCCCCC(=O)NCCCCCCCCCCC(=O)[O-].[Na+],IC50,Human alphaherpesvirus 2,20 µg/mL
same,IC50,[2],1.3 µg/mL
same,IC50,Coxsackievirus,> 200 µg/mL
same,IC50,Human betaherpesvirus 5 [3],40 µg/mL
same,MMC,E6SM,200 µg/mL
same,IC50,Tacaribe virus,> 50 µg/mL
same,IC50,[4],30 µg/mL
same,IC50,Human alphaherpesvirus 1 [5],> 100 µg/mL
same,IC50,Sindbis virus,> 200 µg/mL
same,IC50,Semliki Forest virus,> 200 µg/mL
same,MMC,Vero,>200 µg/mL
same,IC50,Junin virus,> 50 µg/mL
same,IC50,Human alphaherpesvirus 1 [6],> 100 µg/mL
same,MMC,HEL,>50 µg/mL
same,IC50,Human respirovirus 3,> 200 µg/mL
same,IC50,Poliovirus 1,> 200 µg/mL
same,MMC,HeLa,>200 µg/mL
same,IC50,[1],Not Active
same,IC50,[7],5 µg/mL
same,IC50,[8],50 µg/mL
same,CC50,CEM-4,> 50 µg/mL
same,IC50,Human betaherpesvirus 5 [9],15 µg/mL
same,IC50,Vaccinia virus,> 100 µg/mL
same,IC50,[10],> 100 µg/mL
same,CC50,MT4,> 250 µg/mL
same,IC50,[11],> 200 µg/mL
CCCCCCCCCCCCSCCCCCCC(=O)N(CC)CCCCCCCCCCC(=O)NC(CCC(=O)[O-])C(=O)O.[Na+] (stereo not drawn),IC50,[12],21 µg/mL
same,CC50,CEM-4,> 100 µg/mL
CCCCCCCCCCCCSCCCCCCCCCCCCCCCCCCCCCCC(=O)N(CC)CCCCCCCCCCC(=O)[O-].[Na+],IC50,[12],4 µg/mL
same,CC50,CEM-4,50 µg/mL
CCCCCCCCCCCCSCCCCCCCCCCCCCCCCCCCCCCCCCCC(=O)N(C)CCCCCCCCCCC(=O)[O-].[Na+],IC50,[1],Not Active
same,CC50,CEM-4,> 200 µg/mL
CCCCCCCCCCCCSCCCCC(=O)NCCCCCCCCCCC(=O)NC(CCC(=O)[O-])C(=O)O.[Na+] (stereo not drawn),IC50,[1],Not Active
same,CC50,CEM-4,> 100 µg/mL
CCCCCCCCCCCCSCCCCCCCCCCC(=O)N(CC)CCCCCCCCCCC(=O)NCCC(=O)[O-].[Na+],IC50,Human alphaherpesvirus 2,20 µg/mL
same,IC50,[2],30 µg/mL
same,IC50,Coxsackievirus,> 200 µg/mL
same,IC50,Human betaherpesvirus 5 [3],50 µg/mL
same,IC50,Tacaribe virus,> 50 µg/mL
same,IC50,[4],30 µg/mL
same,IC50,Human alphaherpesvirus 1 [5],150 µg/mL
same,IC50,Sindbis virus,> 200 µg/mL
same,IC50,Semliki Forest virus,> 200 µg/mL
same,MMC,Vero,>200 µg/mL
same,IC50,Junin virus,> 50 µg/mL
same,IC50,Human alphaherpesvirus 1 [6],70 µg/mL
same,MMC,HEL,>50 µg/mL
same,IC50,Human respirovirus 3,> 200 µg/mL
same,IC50,Poliovirus 1,> 200 µg/mL
same,MMC,HeLa,>200 µg/mL
same,IC50,[1],Not Active
same,IC50,[7],13 µg/mL
same,IC50,[8],30 µg/mL
same,CC50,CEM-4,50 µg/mL
same,IC50,Human betaherpesvirus 5 [9],20 µg/mL
same,IC50,Vaccinia virus,> 200 µg/mL
same,IC50,[10],> 200 µg/mL
same,CC50,MT4,> 250 µg/mL
same,IC50,[11],> 200 µg/mL
CCCCCCCCCCCCSCCCCCCCCCCCCCCCCC(=O)N(CC)CCCCCCCCCCC(=O)NCCC(=O)[O-].[Na+],IC50,[1],Not Active
same,CC50,CEM-4,> 100 µg/mL
